Measurements reported in ChEMBL document CHEMBL1123806, “Effects of derivatives of kahweol and cafestol on the activity of glutathione S-transferase in mice” (1987).

Legend:
[1] = target: T1, Glutathione S-transferase Mu 1 (Mus musculus) (UniProt P10649); test: GST activity in the cytosols of liver of ICR/Ha mice, using 1-Chloro-2,4-dinitrobenzene as substrate; format: functional, tissue-based
T1 sequence (whole entry): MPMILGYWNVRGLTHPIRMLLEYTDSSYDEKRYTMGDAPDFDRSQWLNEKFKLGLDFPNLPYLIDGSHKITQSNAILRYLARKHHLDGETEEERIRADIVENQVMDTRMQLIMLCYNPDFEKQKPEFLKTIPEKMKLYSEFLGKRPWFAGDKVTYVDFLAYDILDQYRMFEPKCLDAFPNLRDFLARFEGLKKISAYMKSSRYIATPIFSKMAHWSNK
How it was run: (§1)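 Mice (6-8 wk, groups of 4-5, semipurified diet) dosed po once daily for 3 days with 10 μmol in 0.2 mL cottonseed oil/10% ethanol. Vehicle-only controls. Killed 24 h after the last dose. Tissue homogenized in phosphate buffer pH 7.5, then spun at 100000g for 1 h to give cytosol. CDNB conjugation read at 340 nm, 30 °C, pH 6.5 phosphate, 5 mM GSH, 1 mM CDNB. Units µmol/min/mg protein, mean ± SD; ratio = treated/control.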

[2] = species on record: Mus musculus; test: GST activity in the cytosols of small bowel mucosa of ICR/Ha mice was determined by using 1-Chloro-2,4-di nitrobenzene as the substrate; format: functional; how it was run: as §1
[3] = target: T1, Glutathione S-transferase Mu 1 (Mus musculus); test: GST activity in the cytosols of the forestomach of ICR/Ha mice was determined by using 1-Chloro-2,4-dinitrobenzene as the substrate; format: functional, tissue-based; settings: Stomach; how it was run: as §1
[4] = target: T1, Glutathione S-transferase Mu 1 (Mus musculus); test: GST activity in the cytosols of the lung of ICR/Ha mice was determined by using 1-Chloro-2,4-dinitrobenzene as the substrate; format: functional; how it was run: as §1
[5] = Tissue acid-soluble sulfhydryl levels of liver of ICR/Ha mice.; format: functional, Mus musculus
How it was run: (§2)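 Same dosing: 10 μmol po daily for 3 days in cottonseed oil/10% ethanol, vehicle controls, tissues taken 24 h after the last dose. Homogenate (phosphate pH 7.5) used at once. Ellman method: equal volume 4% sulfosalicylic acid, then supernatant plus 9 volumes of 0.1 mM DTNB in 0.1 M phosphate pH 8.0. Read spectrophotometrically. Units µmol SH/g tissue, mean ± SD; ratio = treated/control.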

[6] = species on record: Mus musculus; test: Tissue acid-soluble sulfhydryl levels of small bowel mucosa of ICR/Ha mice; format: functional; how it was run: as §2
[7] = Ratio is the compound /control(SH level in liver); format: functional, Mus musculus; how it was run: as §2
[8] = species on record: Mus musculus; test: Ratio is the compound /control(SH in small bowel mucosa); format: functional; how it was run: as §2
[9] = target: T1, Glutathione S-transferase Mu 1 (Mus musculus); test: Ratio is the compound /control(Specific activity in forestomach); format: functional, tissue-based; settings: Stomach; how it was run: as §1
[10] = target: T1, Glutathione S-transferase Mu 1 (Mus musculus); test: Ratio is the compound /control(Specific activity in liver(GST)); format: functional, tissue-based; how it was run: as §1
[11] = target: T1, Glutathione S-transferase Mu 1 (Mus musculus); test: Ratio is the compound /control(Specific activity in lung); format: functional; how it was run: as §1
[12] = target: T1, Glutathione S-transferase Mu 1 (Mus musculus); test: Ratio is the compound /control(Specific activity in small bowel mucosa(GST)); format: functional; how it was run: as §1
[13] = species on record: Mus musculus; test: GST activity in the cytosols of small bowel mucosa of ICR/Ha mice was determined by using 1-Chloro-2,4-dinitrobenzene as the substrate.; format: functional; how it was run: as §1
[14] = species on record: Mus musculus; test: Tissue acid-soluble sulfhydryl levels of small bowel mucosa of ICR/Ha mice.; format: functional; how it was run: as §2
[15] = target: T1, Glutathione S-transferase Mu 1 (Mus musculus); test: GST activity in the cytosols of small bowel mucosa of ICR/Ha mice was determined by using 1-Chloro-2,4-di nitrobenzene as the substrate.; format: functional; how it was run: as §1
[16] = species on record: Mus musculus; test: GST activity in the cytosols of small bowel mucosa of ICR/Ha mice was determined by using 1-Chloro-2,4-dinitrobenzene as the substrate; format: functional; how it was run: as §1
[17] = Tissue acid-soluble sulfhydryl levels of liver of ICR/Ha mice; format: functional, Mus musculus; how it was run: as §2
[18] = species on record: Mus musculus; test: Tissue acid-soluble sulfhydryl levels of liver of ICR/Ha mice. P<0.005; format: functional; how it was run: as §2
[19] = species on record: Mus musculus; test: Tissue acid-soluble sulfhydryl levels of small bowel mucosa of ICR/Ha mice. P < 0.005; format: functional; how it was run: as §2

Structure (SMILES) | Specific activity (uM min-1 (mg of protein)-1) [1] | Specific activity [2] | Specific activity (uM min-1 (mg of protein)-1) [3] | Specific activity (uM min-1 (mg of protein)-1) [4] | SH level [5] [µM/g] | SH level [6] [µmol/g] | Ratio [7] | Ratio [8] | Ratio [9] | Ratio [10] | Ratio [11] | Ratio [12] | Specific activity [13] | SH level [14] [µmol/g] | Specific activity (uM min-1 (mg of protein)-1) [15] | Specific activity [16] | SH level [17] [µM/g] | SH level [18] [µM/g] | SH level [19] [µM/g]
C[C@@]12CCc3occc3C1CC[C@]13CC(O)C(CCC12)C3 (some centres undefined) | 2.54 | 1.52 uM min-1 (mg of protein)-1 | 0.91 | 0.2 | 12.8 | 11.9 | 1.7 | 2.2 | 1.2 | 1.5 | 0.8 | 4.2 | – | – | – | – | – | – | –
CC(=O)OC[C@@]1(O)C[C@@]23CCC4C5=C(CC[C@@]4(C)C2CCC1C3)OCC5 (some centres undefined) | 1.27 | – | – | – | 15.6 | – | 1.55 | 1.2 | – | 1.08 | – | 1 | 0.41 uM min-1 (mg of protein)-1 | 7.1 | – | – | – | – | –
C[C@@]12CCc3occc3C1CC[C@@]13CC(CCC12)C(O)(CO)C3 (some centres undefined) | 3.35 | – | 0.91 | 0.26 | 14.9 | – | 2 | 1.5 | 1.2 | 2 | 1 | 3.8 | – | 7.9 | 1.36 | – | – | – | –
C[C@@]12CC[C@@H]3OCC[C@@H]3C1CC[C@@]13CC(CCC12)[C@@](O)(CO)C3 (some centres undefined) | 1.48 | – | – | – | – | 7.4 | 1.44 | 1.2 | – | 1.25 | – | 1.4 | – | – | – | 0.54 uM min-1 (mg of protein)-1 | 14.5 | – | –
CC(=O)OC[C@@]1(O)C[C@@]23CC[C@@H]4c5ccoc5CC[C@@]4(C)[C@@H]2CC[C@@H]1C3 [CAFESTOL ACETATE] | 3.24 | – | – | – | 14.3 | – | 1.41 | 2 | – | 2.74 | – | 7.5 | 3 uM min-1 (mg of protein)-1 | 12 | – | – | – | – | –
C[C@@]12C=Cc3occc3C1CC[C@]13CC(=O)C(CCC12)C3 (some centres undefined) | 3.67 | – | 1.05 | 0.28 | 11.8 | – | 1.3 | 1.6 | 1.6 | 2.6 | 1 | 6.1 | – | 10.4 | 1.84 | – | – | – | –
CC(=O)OC[C@@]1(O)C[C@@]23CCC4[C@H]5CCO[C@H]5CC[C@@]4(C)C2CCC1C3 (some centres undefined) | 1.25 | – | – | – | – | – | 1.42 | 1.4 | – | 1.06 | – | 1 | 0.41 uM min-1 (mg of protein)-1 | – | – | – | – | 14.3 | 8.2
CC(=O)OC1C[C@@]23CCC4c5ccoc5C=C[C@@]4(C)C2CCC1C3 (some centres undefined) | 3.68 | – | 0.94 | 0.3 | – | 10.8 | 1.1 | 1.7 | 1.4 | 2.6 | 1 | 6.9 | – | – | 2.06 | – | 10.1 | – | –
CC1(O)C[C@@]23CCC4c5ccoc5C=C[C@@]4(C)C2CCC1C3 (some centres undefined) | 2.59 | – | 0.92 | 0.24 | – | 7.7 | 0.9 | 1.2 | 1.4 | 1.8 | 0.8 | 4.5 | – | – | 1.34 | – | 8.3 | – | –
C[C@@]12CCc3occc3C1CC[C@]13CCC(CCC12)C3 (some centres undefined) | 2.62 | 0.95 uM min-1 (mg of protein)-1 | 0.85 | 0.33 | 13 | 8.4 | 1.7 | 1.6 | 1.1 | 1.6 | 1.3 | 2.6 | – | – | – | – | – | – | –
C[C@@]12CCc3occc3C1CC[C@]13CC(=O)C(CCC12)C3 (some centres undefined) | 2.85 | – | 0.88 | 0.29 | 13.3 | – | 1.8 | 1.9 | 1.2 | 1.7 | 1.1 | 5.7 | – | 10.3 | 2.06 | – | – | – | –
CC1(O)C[C@@]23CCC4c5ccoc5CC[C@@]4(C)C2CCC1C3 (some centres undefined) | 2.26 | 1.3 uM min-1 (mg of protein)-1 | 0.76 | 0.27 | 16.3 | 8.6 | 2.1 | 1.6 | 1 | 1.4 | 1 | 3.6 | – | – | – | – | – | – | –
C[C@@]12CCC3=C(CCO3)C1CC[C@@]13CC(CCC12)[C@@](O)(CO)C3 (some centres undefined) | 1.22 | – | – | – | 11.9 | – | 1.18 | 1.1 | – | 1.04 | – | 1.1 | 0.42 uM min-1 (mg of protein)-1 | 6.5 | – | – | – | – | –
C[C@@]12C=Cc3occc3C1CC[C@]13CCC(CCC12)C3 (some centres undefined) | 3.06 | 1.18 uM min-1 (mg of protein)-1 | 0.63 | 0.36 | – | 7.8 | 1.1 | 1.2 | 0.9 | 2.1 | 1.2 | 3.9 | – | – | – | – | 9.5 | – | –
CC(=O)OC1C[C@@]23CCC4c5ccoc5CC[C@@]4(C)C2CCC1C3 (some centres undefined) | 2.24 | – | 0.83 | 0.29 | 13.3 | – | 1.8 | 1.5 | 1.1 | 1.3 | 1.1 | 5.1 | – | 8.3 | 1.83 | – | – | – | –
C[C@@]12C=Cc3occc3C1CC[C@]13CC(O)C(CCC12)C3 (some centres undefined) | 3.57 | – | 1.01 | 0.23 | – | 10.9 | 1.1 | 1.7 | 1.5 | 2.5 | 0.8 | 5.7 | – | – | 1.72 | – | 9.5 | – | –
C[C@@]12C=Cc3occc3C1CC[C@@]13CC(CCC12)C(O)(CO)C3 (some centres undefined) | 4.3 | – | 1.4 | 0.29 | 13 | – | 1.5 | 2.1 | 2.1 | 3 | 1 | 7.3 | – | 13.1 | 2.21 | – | – | – | –
